The values that follow come from ChEMBL document CHEMBL3616382, “Catechols and 3-hydroxypyridones as inhibitors of the DNA repair complex ERCC1-XPF” (Bioorg Med Chem Lett, 2015).

Data set [1] concerns the target T1, DNA excision repair protein ERCC-1/DNA repair endonuclease XPF (Homo sapiens) (UniProt P07992+Q92889). Briefly: Inhibition of ERCC1-XPF in human A375 cells assessed as induction of delay in DNA repair by measuring cumulative frequency of cells at 10 uM pre-incubated for 1 hr before 5 uM cisplatin exposure for 1 hr and measured after 6 hrs by […] based gammaH2AX foci assay (reference value: 45.43%). The settings on record: A-375. The data set is classed as cell-based. The arrangement: scale not given: the % may be the effect or the level left. The essentials: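 A375 cells pretreated with compound (10 μM) for 1 h, then 5 μM cisplatin for 1 h to induce damage, with continued compound exposure for 6 h. γH2AX foci per cell quantified by immunofluorescence with specific antibody and high-content imaging; cumulative Gaussian fit of foci distribution. 2 representative experiments, triplicates each, error bars SEM.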

Data set [2] addresses T2, DNA excision repair protein ERCC-1/DNA repair endonuclease XPF (Homo sapiens, UniProt P07992+Q92889).
T2 sequence (P07992 whole entry): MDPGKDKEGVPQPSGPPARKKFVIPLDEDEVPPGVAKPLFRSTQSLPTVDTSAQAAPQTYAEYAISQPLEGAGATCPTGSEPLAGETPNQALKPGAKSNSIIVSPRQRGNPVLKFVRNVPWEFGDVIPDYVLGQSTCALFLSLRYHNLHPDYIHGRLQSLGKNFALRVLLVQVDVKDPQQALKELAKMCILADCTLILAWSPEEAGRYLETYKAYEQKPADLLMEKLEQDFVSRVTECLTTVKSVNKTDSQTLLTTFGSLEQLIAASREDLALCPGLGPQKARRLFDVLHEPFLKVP
T2 sequence (Q92889 whole entry): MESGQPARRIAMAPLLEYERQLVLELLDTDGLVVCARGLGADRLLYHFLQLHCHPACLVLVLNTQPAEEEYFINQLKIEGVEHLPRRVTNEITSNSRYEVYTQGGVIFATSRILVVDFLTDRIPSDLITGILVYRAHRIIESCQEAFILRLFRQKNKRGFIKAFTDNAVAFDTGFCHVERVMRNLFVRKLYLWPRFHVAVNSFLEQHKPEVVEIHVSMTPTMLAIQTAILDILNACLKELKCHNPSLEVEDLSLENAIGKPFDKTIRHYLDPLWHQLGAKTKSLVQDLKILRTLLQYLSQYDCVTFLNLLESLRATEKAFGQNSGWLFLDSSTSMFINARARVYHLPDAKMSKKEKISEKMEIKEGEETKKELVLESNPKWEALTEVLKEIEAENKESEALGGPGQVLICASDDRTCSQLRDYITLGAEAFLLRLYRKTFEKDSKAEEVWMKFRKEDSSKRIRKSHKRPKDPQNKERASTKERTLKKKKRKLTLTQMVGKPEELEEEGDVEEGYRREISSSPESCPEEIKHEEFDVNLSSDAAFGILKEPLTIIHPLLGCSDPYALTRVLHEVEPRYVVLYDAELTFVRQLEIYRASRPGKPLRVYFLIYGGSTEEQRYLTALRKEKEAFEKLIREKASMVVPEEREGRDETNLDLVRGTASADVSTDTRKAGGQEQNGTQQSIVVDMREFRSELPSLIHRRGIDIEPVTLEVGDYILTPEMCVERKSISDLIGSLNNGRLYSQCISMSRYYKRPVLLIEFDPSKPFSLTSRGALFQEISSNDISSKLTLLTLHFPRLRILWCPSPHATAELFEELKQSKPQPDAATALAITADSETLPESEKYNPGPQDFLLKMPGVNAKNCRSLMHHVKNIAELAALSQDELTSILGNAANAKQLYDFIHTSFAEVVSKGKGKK
Briefly: Inhibition of ERCC1-XPF in human A375 cells assessed as reduction in direct nucleotide excision repair of UV-damaged pEGFP plasmid incubated for 234 hrs by recombinant GFP reporter assay. Conditions: in the assay text read “24 hrs” for “234 hrs”. The data set is classed as cell-based, A-375. The essentials: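 A375 cells co-transfected with UV-damaged or undamaged pEGFP plus pGL3 luciferase plasmid, treated with compound up to 60 μM for 24 h. GFP/luciferase ratio for damaged plasmid divided by that for undamaged, then normalized to no-compound controls to give % NER activity (DNA Repair Index); IC50 from plot against concentration.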
Background: In a reporter assay the amount or activity of a reporter protein is the signal.

For data set [3], the target named is T1, DNA excision repair protein ERCC-1/DNA repair endonuclease XPF (Homo sapiens). The settings on record: A-375, 2.48 uM.
The target in data set [4] is Flap endonuclease 1 (Homo sapiens, UniProt P39748). Briefly: Inhibition of FEN1 (unknown origin).
For data set [5], the target named is T1, DNA excision repair protein ERCC-1/DNA repair endonuclease XPF (Homo sapiens). The settings on record: A-375, 1.28 uM.
The target is the same in data set [6]. Conditions: A-375, 0.624 uM.
Data set [7] in a line: Lipophilicity, log D of the compound. The data set is classed as physicochemical. The settings on record: octanol/water.
The subject of data set [8] is HepG2. Briefly: Cytotoxicity against human HepG2 cells. The data set is classed as cell-based. The essentials: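 Hep-G2 cells exposed to compound at concentrations up to 10 μM; toxicity assessed.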
Data set [9] relates to A-375. Briefly: Cytotoxicity against human A375 cells assessed as reduction in cell number at 10 uM incubated for 5 days. The settings on record: a-375, 120 h. Format: cell-based. The essentials: (§1)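 A375 melanoma cells treated with compound alone over 0.6–10 μM for 5 days; cell count determined by high-content imaging. Data from 4 separate experiments, error bars SD.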
For data set [10], the target named is T1, DNA excision repair protein ERCC-1/DNA repair endonuclease XPF (Homo sapiens). The settings on record: A-375, 10 uM.
Data set [11] has as its target T2, DNA excision repair protein ERCC-1/DNA repair endonuclease XPF. Put plainly: Binding affinity to ERCC1-XPF (unknown origin) by SPR assay. Format: protein-complex assay. In general terms: Surface plasmon resonance follows binding to a sensor surface in real time, without labels.
The test system of data set [12] is A-375. Briefly: Cytotoxicity against human A375 cells assessed as reduction in cell number at 4.89 uM incubated for 5 days. The data set is classed as cell-based. Conditions: a-375, 120 h, 4.96 µM, in the assay text read “4.96 uM” for “4.89 uM”. Put shortly:
as §1

A short description of data set [13]: Half life in mouse liver microsomes. The data set is classed as ADME.
The target in data set [14] is T1, DNA excision repair protein ERCC-1/DNA repair endonuclease XPF (Homo sapiens). The settings on record: A-375, 4.96 uM.
The target of data set [15] is T3, Deoxyribonuclease-1 (Homo sapiens, UniProt P24855).
T3 sequence (P24855 whole entry): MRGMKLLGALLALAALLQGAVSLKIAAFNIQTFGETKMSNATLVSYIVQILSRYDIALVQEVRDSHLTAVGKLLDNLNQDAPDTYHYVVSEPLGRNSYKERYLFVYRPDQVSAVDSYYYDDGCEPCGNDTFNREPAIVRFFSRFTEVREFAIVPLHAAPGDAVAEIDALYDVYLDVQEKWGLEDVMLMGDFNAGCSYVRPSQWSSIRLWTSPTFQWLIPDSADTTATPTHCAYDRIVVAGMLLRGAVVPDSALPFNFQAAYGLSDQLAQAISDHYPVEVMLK
Put plainly: Inhibition of DNAse1 (unknown origin).

Data set [16] in a line: Half life in human liver microsomes. Format: ADME. For orientation: Microsomes from liver hold many membrane-bound enzymes, among them those of drug oxidation.
Data set [17] is described as follows: Apparent permeability by PAMPA method. Format: physicochemical.
For data set [18], the target named is T2, DNA excision repair protein ERCC-1/DNA repair endonuclease XPF. Briefly: Inhibition of ERCC1-XPF (unknown origin) by high-throughput fluorescence based in-vitro endonuclease assay. Format: protein-complex assay.

The structures appear in SMILES notation.

Sequence of Flap endonuclease 1 (P39748 whole entry): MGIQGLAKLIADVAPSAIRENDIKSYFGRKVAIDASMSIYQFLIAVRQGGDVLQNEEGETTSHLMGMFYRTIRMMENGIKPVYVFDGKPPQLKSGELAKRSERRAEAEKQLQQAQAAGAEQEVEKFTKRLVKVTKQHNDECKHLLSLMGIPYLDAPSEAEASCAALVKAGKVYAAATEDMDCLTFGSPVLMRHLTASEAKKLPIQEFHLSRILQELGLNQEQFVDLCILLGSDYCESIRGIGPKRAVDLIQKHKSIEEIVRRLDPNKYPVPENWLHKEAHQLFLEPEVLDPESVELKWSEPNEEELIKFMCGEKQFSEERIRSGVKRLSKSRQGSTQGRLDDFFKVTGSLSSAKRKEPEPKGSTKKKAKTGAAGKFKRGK

On to `O=C(Cc1ccc(Cl)cc1Cl)NCc1ccc(O)c(O)c1`, for which the Activity in data set [1] was 50.2%; in data set [8], over 10 µM; in data set [9], “Toxic”; in data set [12] it was “Toxic”. Besides, the IC50 was 15.6 µM in data set [2], over 100 µM in [4], over 100 µM in data set [15] and 0.63 µM in data set [18]. For the same compound, the PF50 in data set [3] turned out to be 1.51; in data set [5], 1.15; in data set [6], 1.08; in data set [10] it was 2.03; in data set [14] it was 1.68. In addition, the logD in data set [7] was found to be 2.7. The Kd in data set [11] amounted to 30 µM. Besides, the half-life came out at 23 min in [13] and 28 min in data set [16]. Further, in data set [17], the Papp is 3.9 ×10⁻⁶ cm/s.

A word on the IC50: it is the point on the concentration scale where inhibition reaches its midpoint. As usually defined, the logD is lipophilicity at a set pH, counting ionised and neutral species. One may read the Kd as the constant that tells how readily two partners part at equilibrium. For orientation: half-life means the time needed for the level to fall by half in the phase considered. One may read the Papp as the rate of passage across a membrane or cell layer, normalised by area and donor concentration.
